The values below come from ChEMBL document CHEMBL4007505 (J Med Chem, 2017).

The target of test [1] is T1, Alpha-2C adrenergic receptor (Homo sapiens, UniProt P18825).
T1 sequence (P18825 whole entry): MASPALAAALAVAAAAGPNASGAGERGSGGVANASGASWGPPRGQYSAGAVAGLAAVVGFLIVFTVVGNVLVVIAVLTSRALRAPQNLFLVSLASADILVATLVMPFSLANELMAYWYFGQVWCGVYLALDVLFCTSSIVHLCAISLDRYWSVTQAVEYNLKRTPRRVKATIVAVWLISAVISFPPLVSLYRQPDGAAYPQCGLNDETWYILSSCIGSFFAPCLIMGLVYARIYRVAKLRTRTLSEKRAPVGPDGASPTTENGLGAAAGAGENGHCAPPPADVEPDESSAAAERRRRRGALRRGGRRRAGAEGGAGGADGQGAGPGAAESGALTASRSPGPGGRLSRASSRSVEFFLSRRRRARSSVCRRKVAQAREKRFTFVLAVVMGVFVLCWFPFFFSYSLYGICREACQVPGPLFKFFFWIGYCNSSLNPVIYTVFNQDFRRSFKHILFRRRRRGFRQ
As to the kind of experiment: Displacement of [3H]Rauwolscine from human adrenergic alpha2C receptor. A general note: Loss of bound radioactivity is the signal in a displacement assay; it reports binding, not function.

Test [2] addresses Sodium-dependent serotonin transporter (Homo sapiens, UniProt P31645). Nature of the test: Enhancing of [3H]mazindol binding to recombinant human SERT expressed in HEK293 cell membranes preincubated for 10 mins followed by radioligand addition measured after 90 mins by micro beta scintillation counting analysis.
In test [3] the target is T2, Alpha-1D adrenergic receptor (Homo sapiens, UniProt P25100).
T2 sequence (P25100 whole entry): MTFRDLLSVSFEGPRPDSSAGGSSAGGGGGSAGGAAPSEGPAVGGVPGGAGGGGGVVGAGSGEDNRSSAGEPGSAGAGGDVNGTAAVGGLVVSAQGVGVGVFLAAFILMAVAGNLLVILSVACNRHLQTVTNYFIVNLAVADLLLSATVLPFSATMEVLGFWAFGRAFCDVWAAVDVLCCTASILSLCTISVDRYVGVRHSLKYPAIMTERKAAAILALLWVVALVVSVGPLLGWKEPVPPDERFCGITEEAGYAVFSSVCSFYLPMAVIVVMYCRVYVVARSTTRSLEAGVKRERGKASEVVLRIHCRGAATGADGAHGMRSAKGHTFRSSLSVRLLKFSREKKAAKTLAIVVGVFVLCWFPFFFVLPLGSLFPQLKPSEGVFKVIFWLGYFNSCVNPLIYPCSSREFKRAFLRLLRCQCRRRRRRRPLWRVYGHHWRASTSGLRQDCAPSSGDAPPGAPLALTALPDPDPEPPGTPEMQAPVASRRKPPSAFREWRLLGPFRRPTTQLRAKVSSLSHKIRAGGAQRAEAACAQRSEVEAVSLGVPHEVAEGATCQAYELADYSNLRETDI
As to the kind of experiment: Displacement of [3H]Prazosin from human adrenergic alpha1D receptor.

In test [4] the target is Sodium-dependent noradrenaline transporter (Homo sapiens, UniProt P23975). As to the kind of experiment: Inhibition of recombinant human NET expressed in HEK293 […] assessed as reduction in [3H]-norepinephrine uptake incubated for 22 mins by micro beta scintillation counting analysis.
Sequence of Sodium-dependent noradrenaline transporter (P23975 whole entry): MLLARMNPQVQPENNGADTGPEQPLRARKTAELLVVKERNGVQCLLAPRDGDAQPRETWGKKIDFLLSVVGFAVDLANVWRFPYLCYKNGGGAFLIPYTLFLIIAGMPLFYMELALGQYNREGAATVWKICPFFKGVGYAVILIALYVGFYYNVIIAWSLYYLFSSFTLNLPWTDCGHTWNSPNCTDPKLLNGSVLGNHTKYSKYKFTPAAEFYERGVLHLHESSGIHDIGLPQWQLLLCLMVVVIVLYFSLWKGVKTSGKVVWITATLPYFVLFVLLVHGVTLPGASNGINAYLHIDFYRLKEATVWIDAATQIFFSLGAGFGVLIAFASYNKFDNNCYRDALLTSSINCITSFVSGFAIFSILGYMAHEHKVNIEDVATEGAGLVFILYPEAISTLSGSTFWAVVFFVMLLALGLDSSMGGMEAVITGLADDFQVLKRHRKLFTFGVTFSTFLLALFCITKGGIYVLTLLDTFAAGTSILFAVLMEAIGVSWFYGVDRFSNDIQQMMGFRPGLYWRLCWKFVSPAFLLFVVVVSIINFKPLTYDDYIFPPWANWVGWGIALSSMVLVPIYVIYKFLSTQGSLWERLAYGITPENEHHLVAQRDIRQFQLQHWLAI
Test [5] has as its target Alpha-2B adrenergic receptor (Homo sapiens, UniProt P18089). Nature of the test: Displacement of [3H]Rauwolscine from human adrenergic alpha2B receptor.
Test [6] concerns the target T3, Sodium-dependent dopamine transporter (Homo sapiens, UniProt Q01959). Nature of the test: Inhibition of recombinant human DAT expressed in HEK293 cell […] as reduction in [3H]-DA uptake incubated for 22 mins by micro beta scintillation counting analysis.
Test [7] addresses T3, Sodium-dependent dopamine transporter. As to the kind of experiment: Enhancing of [3H]mazindol binding to recombinant human DAT expressed in HEK293 cell membranes preincubated for 10 mins followed by radioligand addition measured after 90 mins by micro beta scintillation counting analysis. Further details: concentration or dose not given beside the values. The procedure, abridged: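 Membranes of HEK-293 cells stably expressing hDAT, hNET or hSERT. […] Compound preincubated 10 min at room temperature, then [125I]23 (40-80 pM final) or [3H]26 (1-3 nM for DAT and NET, 10-13 nM for SERT) added. Incubated 90 min at room temperature in the dark, then filtered. EC50 or Ki; mean ± SEM.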

The target of test [8] is T4, Alpha-1B adrenergic receptor (Homo sapiens, UniProt P35368).
T4 sequence (P35368 whole entry): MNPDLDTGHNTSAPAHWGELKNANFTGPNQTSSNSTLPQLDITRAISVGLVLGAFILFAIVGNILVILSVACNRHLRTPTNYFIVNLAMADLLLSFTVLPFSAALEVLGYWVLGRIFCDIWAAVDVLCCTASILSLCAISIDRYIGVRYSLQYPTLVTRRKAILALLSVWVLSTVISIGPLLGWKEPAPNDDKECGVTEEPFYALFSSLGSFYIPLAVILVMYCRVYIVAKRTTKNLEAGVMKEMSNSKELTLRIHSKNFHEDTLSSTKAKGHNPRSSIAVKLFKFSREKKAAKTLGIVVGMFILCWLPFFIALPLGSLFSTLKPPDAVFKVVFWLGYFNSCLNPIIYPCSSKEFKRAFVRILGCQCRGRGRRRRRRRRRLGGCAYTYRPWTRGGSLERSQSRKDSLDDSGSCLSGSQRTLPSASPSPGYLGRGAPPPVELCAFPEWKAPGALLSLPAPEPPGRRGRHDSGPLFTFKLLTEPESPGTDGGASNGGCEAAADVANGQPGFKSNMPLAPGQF
As to the kind of experiment: Displacement of [3H]Prazosin from human adrenergic alpha1B receptor.

pEC50, pIC50, pKi: −log10 of the molar value. Bounds are passed on as bounds.

T3 sequence (Q01959 whole entry): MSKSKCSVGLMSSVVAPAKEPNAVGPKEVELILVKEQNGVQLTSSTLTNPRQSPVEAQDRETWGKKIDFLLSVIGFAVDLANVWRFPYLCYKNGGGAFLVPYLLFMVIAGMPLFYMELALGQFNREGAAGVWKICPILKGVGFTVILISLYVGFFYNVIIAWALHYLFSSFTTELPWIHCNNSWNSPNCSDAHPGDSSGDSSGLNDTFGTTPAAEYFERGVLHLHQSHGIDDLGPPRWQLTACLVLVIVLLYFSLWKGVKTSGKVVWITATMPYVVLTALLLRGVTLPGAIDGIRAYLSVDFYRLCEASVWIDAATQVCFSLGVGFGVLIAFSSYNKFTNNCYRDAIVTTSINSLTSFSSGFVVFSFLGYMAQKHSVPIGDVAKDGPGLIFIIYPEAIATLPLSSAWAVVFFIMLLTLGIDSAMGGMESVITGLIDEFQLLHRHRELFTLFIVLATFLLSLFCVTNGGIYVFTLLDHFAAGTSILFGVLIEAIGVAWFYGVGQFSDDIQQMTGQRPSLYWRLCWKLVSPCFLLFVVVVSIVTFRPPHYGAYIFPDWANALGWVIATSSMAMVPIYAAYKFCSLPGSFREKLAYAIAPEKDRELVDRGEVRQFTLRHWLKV
Sequence of Sodium-dependent serotonin transporter (P31645 whole entry): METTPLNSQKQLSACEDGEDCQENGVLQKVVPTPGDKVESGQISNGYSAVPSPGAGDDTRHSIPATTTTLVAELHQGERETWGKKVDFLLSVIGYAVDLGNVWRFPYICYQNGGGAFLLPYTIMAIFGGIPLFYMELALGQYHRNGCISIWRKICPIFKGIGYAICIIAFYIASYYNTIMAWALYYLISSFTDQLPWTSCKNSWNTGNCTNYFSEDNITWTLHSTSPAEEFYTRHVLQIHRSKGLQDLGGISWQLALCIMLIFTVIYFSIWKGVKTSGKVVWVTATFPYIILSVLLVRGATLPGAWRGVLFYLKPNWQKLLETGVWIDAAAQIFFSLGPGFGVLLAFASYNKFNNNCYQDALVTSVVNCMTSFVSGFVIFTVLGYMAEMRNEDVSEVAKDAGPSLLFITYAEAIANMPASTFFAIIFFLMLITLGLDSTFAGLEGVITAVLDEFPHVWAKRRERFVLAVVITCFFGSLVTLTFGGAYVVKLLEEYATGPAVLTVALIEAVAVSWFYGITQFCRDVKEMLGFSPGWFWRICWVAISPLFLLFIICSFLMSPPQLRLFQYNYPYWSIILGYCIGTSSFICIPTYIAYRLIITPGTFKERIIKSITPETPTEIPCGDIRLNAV
Sequence of Alpha-2B adrenergic receptor (P18089 whole entry): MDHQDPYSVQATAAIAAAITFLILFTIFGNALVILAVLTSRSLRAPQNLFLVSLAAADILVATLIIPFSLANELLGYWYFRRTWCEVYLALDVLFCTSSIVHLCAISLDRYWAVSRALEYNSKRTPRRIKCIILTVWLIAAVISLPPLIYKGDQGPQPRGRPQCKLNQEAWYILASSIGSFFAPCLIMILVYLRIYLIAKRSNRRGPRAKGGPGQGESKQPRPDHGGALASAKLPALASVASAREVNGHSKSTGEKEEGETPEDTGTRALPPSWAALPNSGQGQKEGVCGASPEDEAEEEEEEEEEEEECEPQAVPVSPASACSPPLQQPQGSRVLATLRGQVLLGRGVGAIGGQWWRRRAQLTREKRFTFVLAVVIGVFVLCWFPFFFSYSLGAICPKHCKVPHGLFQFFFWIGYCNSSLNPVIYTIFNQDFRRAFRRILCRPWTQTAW

On to `CNc1nc(C#Cc2ccc(Cl)s2)nc2c1ncn2[C@@H]1O[C@H](C(=O)OC)[C@@H](O)[C@H]1O`, for which the pKi was < 5.00 in test [1], < 5.00 in test [3], 5.00 to 5.30 in test [5] and < 5.00 in test [8]. The pEC50 is < 5.00 in test [2] and 6.07 in test [7] (read-out: EC50). Besides, the values for the pIC50 in test [4] and in test [6] were 5.57 and 6.40, respectively. Besides, in test [7], the Activity worked out at 269%.

In general, pKi refers to the Ki on a negative log10 scale, so that one unit is a factor of ten. For orientation: pEC50 means the negative decadic logarithm of the EC50, by convention in mol/L. For orientation: pIC50 means the negative decadic logarithm of the IC50, by convention in mol/L.
